In ChEMBL document CHEMBL3600299, “Identification of alpha-substituted acylamines as novel, potent, and orally active mGluR5 negative allosteric modulators” (Bioorg Med Chem Lett, 2015) one finds IC50, inhibition and Activity data, which are given here for 33 molecules.

By IC50 is commonly meant the point on the concentration scale where inhibition reaches its midpoint. By inhibition is commonly meant the share of the control response that was lost under treatment.

Each structure is given as a SMILES string. Active and inactive are the calls of the source.

The target of one data set is T1, Metabotropic glutamate receptor 5 (Homo sapiens, UniProt P41594). Put plainly: Negative allosteric modulator activity against human mGluR5 expressed in HEK293 cells assessed as inhibition of glutamate-induced inositol phosphate accumulation by IP-one HTRF assay. The format is functional, cell-based.
Conditions: not given
Put shortly: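 HEK293 cells stably expressing human mGluR5 incubated 60 min with 2.5 lmol/L glutamate, with or without compound. Glutamate-induced inositol phosphate (IP1) accumulation read by IP-One HTRF kit.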
Background: Time-resolved FRET reads energy transfer from a long-lived donor to a nearby acceptor.
Target sequence in this assay (P41594 whole entry): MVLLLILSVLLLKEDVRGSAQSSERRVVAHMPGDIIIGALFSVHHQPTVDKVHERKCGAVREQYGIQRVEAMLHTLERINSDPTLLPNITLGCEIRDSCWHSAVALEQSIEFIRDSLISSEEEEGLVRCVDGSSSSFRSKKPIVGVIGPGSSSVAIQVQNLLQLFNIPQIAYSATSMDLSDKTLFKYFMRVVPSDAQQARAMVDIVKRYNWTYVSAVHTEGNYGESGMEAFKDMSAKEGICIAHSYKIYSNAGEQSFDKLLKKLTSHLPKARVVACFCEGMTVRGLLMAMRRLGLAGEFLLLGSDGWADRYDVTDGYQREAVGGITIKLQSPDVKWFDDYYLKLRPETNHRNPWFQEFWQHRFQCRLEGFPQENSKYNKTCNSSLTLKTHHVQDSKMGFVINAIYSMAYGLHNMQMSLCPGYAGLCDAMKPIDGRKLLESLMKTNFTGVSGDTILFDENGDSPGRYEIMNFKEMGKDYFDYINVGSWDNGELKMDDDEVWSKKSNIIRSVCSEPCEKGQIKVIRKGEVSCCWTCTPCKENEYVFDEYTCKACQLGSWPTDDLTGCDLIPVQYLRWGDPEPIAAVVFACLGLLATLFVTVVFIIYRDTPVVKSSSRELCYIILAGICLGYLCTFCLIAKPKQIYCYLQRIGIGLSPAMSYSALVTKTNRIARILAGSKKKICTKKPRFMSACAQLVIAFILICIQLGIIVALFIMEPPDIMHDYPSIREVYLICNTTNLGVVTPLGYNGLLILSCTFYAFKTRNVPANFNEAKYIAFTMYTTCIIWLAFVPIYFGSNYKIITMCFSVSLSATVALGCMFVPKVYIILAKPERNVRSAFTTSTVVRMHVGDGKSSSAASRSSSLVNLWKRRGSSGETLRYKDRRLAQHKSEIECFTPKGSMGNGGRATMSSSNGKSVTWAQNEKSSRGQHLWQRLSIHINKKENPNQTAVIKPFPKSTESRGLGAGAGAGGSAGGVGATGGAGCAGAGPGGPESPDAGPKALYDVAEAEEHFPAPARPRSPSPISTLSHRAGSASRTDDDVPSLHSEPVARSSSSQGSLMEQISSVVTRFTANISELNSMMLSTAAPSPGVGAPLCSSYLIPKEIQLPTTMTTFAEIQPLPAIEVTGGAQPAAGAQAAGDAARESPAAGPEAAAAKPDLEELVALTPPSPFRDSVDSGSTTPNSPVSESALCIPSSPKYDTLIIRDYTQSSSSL
With `CCC[C@@H](NC(=O)c1ccccn1)c1cnc(Nc2ccc(C)nc2)c(Cl)c1`, the IC50 was 27.8 nM.

As to `Cc1ccc(Nc2ncc([C@@H](NC(=O)c3nccs3)C3CCC3)cc2Cl)cn1`, the concentration for half-maximal inhibition (IC50) is above 1000 nM.

For `CCC[C@@H](NC(=O)c1ncco1)c1cnc(Nc2ccc(C)nc2)c(Cl)c1`, the IC50 came to 42.2 nM.

Regarding `Cc1ccc(Nc2ncc([C@H](NC(=O)c3nccs3)C(C)(C)C)cc2Cl)cn1`, the IC50 was found to be 30.9 nM.

On to `CCC[C@@H](NC(=O)c1nccs1)c1cnc(Nc2ccc(OC)nc2)c(Cl)c1`, for which the concentration for half-maximal inhibition (IC50) came out at 13.3 nM.

`C/C=C/C[C@@H](NC(=O)c1nccs1)c1cnc(Nc2ccc(C)nc2)c(Cl)c1`: the half-inhibitory concentration (IC50) was determined as 8.8 nM.

In the case of `Cc1ccc(Nc2ncc([C@H](NC(=O)c3nccs3)C3CCCC3)cc2Cl)cn1`, the concentration for half-maximal inhibition (IC50) was determined as 16.6 nM.

For the molecule `Cc1ccc(Nc2ncc([C@H](NC(=O)c3nccs3)C3CCC3)cc2Cl)cn1`, the 50% inhibitory concentration (IC50) was 9.3 nM.

For the molecule `CCC[C@@H](NC(=O)c1cocn1)c1cnc(Nc2ccc(C)nc2)c(Cl)c1`, the IC50 worked out at 23.3 nM.

`CCC[C@@H](NC(=O)c1nccs1)c1cnc(Nc2cnc(C)s2)c(Cl)c1`: the IC50 came to 60 nM.

For `CC[C@H](NC(=O)c1nccs1)c1cnc(Nc2ccc(C)nc2)c(Cl)c1`, the half-maximal inhibitory concentration (IC50) is above 1000 nM.

Turning to `CC[C@@H](NC(=O)c1nccs1)c1cnc(Nc2ccc(C)nc2)c(Cl)c1`, the IC50 is 15.4 nM.

Take `CCC[C@@H](NC(=O)c1nccs1)c1cnc(Nc2ccc(F)nc2)c(Cl)c1`: the IC50 was determined as 12.8 nM.

Consider `Cc1ccc(Nc2ncc([C@H](NC(=O)c3nccs3)C(C)C)cc2Cl)cn1`, for which the IC50 turned out to be 7.5 nM.

Consider `Cc1ccc(Nc2ncc(C3CCCN3C(=O)c3nccs3)cc2Cl)cn1` (stereo not given), for which the 50% inhibitory concentration (IC50) amounted to 182 nM.

In the case of `CCC[C@@H](NC(=O)c1nccs1)c1cnc(Nc2cnc(C)nc2)c(Cl)c1`, the IC50 turned out to be 43.9 nM.

As for `COC[C@H](NC(=O)c1nccs1)c1cnc(Nc2ccc(C)nc2)c(Cl)c1`, the IC50 stood at 55.9 nM.

For the molecule `Cc1ccc(Nc2ncc([C@@H](Cc3ccccc3)NC(=O)c3nccs3)cc2Cl)cn1`, the IC50 amounted to 55.5 nM.

As for `CCC[C@@H](NC(=O)c1nccs1)c1cnc(Nc2cccnc2)c(Cl)c1`, the IC50 amounted to 71.4 nM.

As for `CCC[C@@H](NC(=O)c1cscn1)c1cnc(Nc2ccc(C)nc2)c(Cl)c1`, the half-inhibitory concentration (IC50) was 31.2 nM.

Consider `Cc1ccc(Nc2ncc([C@@H](NC(=O)c3nccs3)C(C)C)cc2Cl)cn1`, for which the half-inhibitory concentration (IC50) is 1050 nM.

As to `CCC[C@H](NC(=O)c1nccs1)c1cnc(Nc2ccc(C)nc2)c(Cl)c1`, the IC50 turned out to be 978 nM.

Consider `CCC[C@@H](NC(=O)c1nccs1)c1cnc(Nc2ccc(C)nc2)c(Cl)c1`, for which the concentration for half-maximal inhibition (IC50) was 8.2 nM.

On to `CCC[C@@H](NC(=O)c1nc(C)cs1)c1cnc(Nc2ccc(C)nc2)c(Cl)c1`, for which the half-inhibitory concentration (IC50) was 10 nM.

In the case of `Cc1ccc(Nc2ncc([C@H](NC(=O)c3nccs3)C3CC3)cc2Cl)cn1`, the 50% inhibitory concentration (IC50) was found to be 9.7 nM.

On to `CCCN(Cc1cnc(Nc2ccc(C)nc2)c(Cl)c1)C(=O)c1nccs1`, for which the half-inhibitory concentration (IC50) turned out to be 584 nM.

In the case of `C=CC[C@@H](NC(=O)c1nccs1)c1cnc(Nc2ccc(C)nc2)c(Cl)c1`, the IC50 amounted to 2.4 nM.

Consider `CCCC[C@@H](NC(=O)c1nccs1)c1cnc(Nc2ccc(C)nc2)c(Cl)c1`, for which the IC50 turned out to be 30.9 nM.

Take `CCCC(NC(=O)c1nccs1)c1cnc(Nc2ccc(C)nc2)c(Cl)c1` (stereo not given): the IC50 was 28.7 nM.

Take `Cc1ccc(Nc2ncc([C@H](NC(=O)c3nccs3)C3CCCCC3)cc2Cl)cn1`: the half-inhibitory concentration (IC50) amounted to 37.8 nM.

A further data set addresses T1, Metabotropic glutamate receptor 5. Kind of data set: Negative allosteric modulator activity against human mGluR5 expressed in HEK293 cells assessed as inhibition of glutamate-induced inositol phosphate accumulation at 100 nM by IP-one HTRF assay. It counts as functional, cell-based.
Conditions: not given
Target sequence in this assay (P41594 21-1212 limits assumed): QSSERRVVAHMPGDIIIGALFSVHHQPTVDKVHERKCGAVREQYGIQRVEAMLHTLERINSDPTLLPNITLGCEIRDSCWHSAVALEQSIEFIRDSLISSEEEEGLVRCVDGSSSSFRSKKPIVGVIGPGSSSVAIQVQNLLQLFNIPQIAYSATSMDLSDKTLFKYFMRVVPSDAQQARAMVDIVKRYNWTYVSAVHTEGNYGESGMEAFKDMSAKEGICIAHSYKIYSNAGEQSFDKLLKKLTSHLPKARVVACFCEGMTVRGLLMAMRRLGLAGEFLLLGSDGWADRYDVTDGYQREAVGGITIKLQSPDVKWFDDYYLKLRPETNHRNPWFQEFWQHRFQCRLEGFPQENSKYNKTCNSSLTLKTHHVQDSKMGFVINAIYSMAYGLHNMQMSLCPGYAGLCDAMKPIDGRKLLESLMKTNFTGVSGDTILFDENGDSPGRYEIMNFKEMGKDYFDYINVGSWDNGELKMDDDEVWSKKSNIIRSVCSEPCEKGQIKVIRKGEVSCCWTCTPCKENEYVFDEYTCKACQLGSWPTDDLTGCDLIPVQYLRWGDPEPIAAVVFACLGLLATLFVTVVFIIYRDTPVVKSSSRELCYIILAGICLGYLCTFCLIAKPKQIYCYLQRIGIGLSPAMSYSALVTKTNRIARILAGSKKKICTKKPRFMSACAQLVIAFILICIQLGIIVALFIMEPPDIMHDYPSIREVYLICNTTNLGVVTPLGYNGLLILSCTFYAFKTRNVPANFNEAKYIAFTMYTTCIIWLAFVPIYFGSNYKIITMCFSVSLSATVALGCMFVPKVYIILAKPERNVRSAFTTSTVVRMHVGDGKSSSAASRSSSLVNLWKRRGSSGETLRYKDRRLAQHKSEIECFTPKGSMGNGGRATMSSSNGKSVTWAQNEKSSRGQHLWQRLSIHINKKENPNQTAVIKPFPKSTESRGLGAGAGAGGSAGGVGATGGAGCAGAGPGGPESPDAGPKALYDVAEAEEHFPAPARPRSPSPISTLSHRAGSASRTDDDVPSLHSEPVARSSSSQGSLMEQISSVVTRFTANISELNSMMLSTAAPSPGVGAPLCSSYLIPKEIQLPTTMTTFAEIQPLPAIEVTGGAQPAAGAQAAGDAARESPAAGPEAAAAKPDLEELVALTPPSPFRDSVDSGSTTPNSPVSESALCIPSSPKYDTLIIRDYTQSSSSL
With `CCC[C@@H](NC(=O)c1ccccc1)c1cnc(Nc2ccc(C)nc2)c(Cl)c1`, the inhibition was found to be 30%.

Consider `CCC[C@@H](NC(=O)c1ncc(C)s1)c1cnc(Nc2ccc(C)nc2)c(Cl)c1`, for which the inhibition was 49%.

On to `CCC[C@@H](NC(=O)c1nccs1)c1cnc(Nc2ccc(C(F)(F)F)nc2)c(Cl)c1`, for which the inhibition is 31%.

For a further data set, the system named is Mus musculus. Put plainly: Anxiolytic-like activity in mouse model of stress-induced hyperthermia assessed as reduction in stress-induced hyperthermia response at 1 mg/kg, po dosed 1 hr before first rectal temperature measurement.
Conditions: not given
It counts as functional, organism-based. Put shortly: (§1)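 Mice dosed orally with test article in 0.5% methylcellulose vehicle 1 h before first rectal temperature (T1); second rectal temperature (T2) taken 10 min after T1. Basal temperature from T1; SIH response defined as T2–T1. Mean ± SEM, n = 10 per group; one-tailed Williams' test vs vehicle, p <0.025.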
As to `C=CC[C@@H](NC(=O)c1nccs1)c1cnc(Nc2ccc(C)nc2)c(Cl)c1`, the result was Active.

The subject of the next data set is Mus musculus. Put plainly: Effect on basal rectal temperature in mouse model of stress-induced hyperthermia at 0.1 to 1 mg/kg, po dosed 1 hr before first rectal temperature measurement. It counts as ADME, organism-based. Conditions: in vivo. Summed up:
as §1
Take `C=CC[C@@H](NC(=O)c1nccs1)c1cnc(Nc2ccc(C)nc2)c(Cl)c1`: the Activity entry is reported as “Non-toxic”.
